The text below walks through data of ChEMBL document CHEMBL1126943, “N-substituted dibenzoxazepines as analgesic PGE2 antagonists” (J Med Chem, 1993).

The test system of assay [1] is Mus musculus. Description: Effective dose required for writhing response in mouse […] on ig administration. The following applies: po. Format: functional. The gist of the method:
(§1)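 In the mouse phenylbenzoquinone writhing test, male CD-1 mice (20–30 g) were dosed ig or sc. After 25 min, 0.025% phenylbenzoquinone was given ip, and writhes were counted over 10 min beginning 5 min later. Protection meant ≤ half the saline median. The ED50 is the dose protecting 50% of mice, with 95% confidence limits from maximum likelihood.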

Assay [2] has as its system Mus musculus. Description: Antinociception at dosage of 30 mg/kg administered in 10 mice. It is filed as functional. The gist of the method: (§2)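 Male albino CD-1 mice, 20–30 g, were given test compound sc or ig (0.1 mL/10 g) at 30 mg/kg. After 25 min they received 0.025% (w/v) phenylbenzoquinone ip. Writhes were counted for 10 min, starting 5 min later. A mouse counted as protected if its writhes were ≤ half the median of that day's saline group. The result is the number of mice protected.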

Assay [3] deals with Mus musculus. Description: Effective dose required for writhing response in mouse […] on sc administration. It is filed as functional. The essentials: as §1
For assay [4], the species on record is Cavia porcellus. Description: Antinociceptive activity against PGE-2 in guinea pig ileum at 3 uM. Conditions: read-out: pA2 (converted). It is filed as functional. The gist of the method: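 Ileum segments (2 cm) from male Hartley guinea pigs were held in modified Tyrode with atropine (0.14 μM) and pyrilamine (2.5 μM), at 37 °C under 95% O2/5% CO2 and 1 g tension. PGE2 concentration–response curves (2 min per dose) were run without and then with test compound. pA2 was calculated from the dose ratio at 3 μM compound.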

The species named for assay [5] is Cavia porcellus. Description: Antinociceptive activity against PGE-2 in guinea pig ileum at 3 uM; inactive. Format: functional, organism-based.
In assay [6] the test system is Mus musculus. Put plainly: Compound was evaluated for antinociception at dosage of 30 mg/kg administered in 9 mice. It is filed as functional. The essentials: as §2

Where “and” joins values, the source holds several entries; their conditions need not be identical. Identical values can stand only once. Calls of active or inactive are those of the source. The calls are words filed in the database; no cut-off is given here.

Consider `Cl.O=C(NNC(=O)C(F)(F)Cc1ccccn1)N1Cc2ccccc2Oc2ccc(Cl)cc21`, for which the ED50 in assay [1] is 9.7 mg/kg.
With `O=C(/C=C/c1cccnc1)NNC(=O)N1Cc2ccccc2Oc2ccc(Cl)cc21`, the No. of mice in assay [2] (30 mg/kg) is 6 and 5.
Consider `Cl.O=C(CCc1ccncc1)NNC(=O)N1Cc2ccccc2Oc2ccc(Cl)cc21`, for which the ED50 was 6.3 mg/kg in assay [3] and 6.8 mg/kg in assay [1]. In addition, the Kb in assay [4] was 316 nM.
In the case of `Cl.O=C(CCc1cccnc1)NNC(=O)N1Cc2ccccc2Oc2ccc(Cl)cc21`, the No. of mice in assay [2] (30 mg/kg) is 6 and 5.
`O=C(CCc1cc[n+]([O-])cc1)NNC(=O)N1Cc2ccccc2Oc2ccc(Cl)cc21`: in assay [2], the No. of mice came to 5.
Turning to `Cl.O=C(Cc1cccnc1)NNC(=O)N1Cc2ccccc2Oc2ccc(Cl)cc21`, the No. of mice in assay [2] (30 mg/kg) was 3 and 5.
`CC(=O)Oc1ccccc1C(=O)O` [ASPIRIN]: the ED50 in assay [1] turned out to be 42.3 mg/kg.
In the case of `Cl.O=C(NNC(=O)N1Cc2ccccc2Oc2ccc(Cl)cc21)c1cccnc1`, the No. of mice in assay [2] (30 mg/kg) is 3 and 1. Further, the pA2 entry in assay [5] is “inactive”.
For the molecule `CC(=O)NNC(=O)N1Cc2ccccc2Oc2ccc(Cl)cc21`, the Kb in assay [4] is 3160 nM.
Regarding `CC(C)Cc1ccc(C(C)C(=O)O)cc1` (stereo not given) [IBUPROFEN], the ED50 in assay [1] was 4.8 mg/kg.
With `Cl.O=C(/C=C/c1ccncc1)NNC(=O)N1Cc2ccccc2Oc2ccc(Cl)cc21`, the No. of mice in assay [2] (30 mg/kg) is 2 and 4.
`Cl.O=C(CCc1ccccn1)NNC(=O)N1Cc2ccccc2Oc2ccc(Cl)cc21`: the ED50 was found to be 9.8 mg/kg in assay [3] and 5.8 mg/kg in assay [1]. Besides, in assay [4], the Kb is 398 nM.
In turn, `O=C(CCCc1ccncc1)NNC(=O)N1Cc2ccccc2Oc2ccc(Cl)cc21` yielded a No. of mice in assay [2] of 6. The ED50 in assay [3] stood at 9.7 mg/kg.
For `Cl.O=C(NNC(=O)N1Cc2ccccc2Oc2ccc(Cl)cc21)c1ccccn1`, the No. of mice in assay [2] (30 mg/kg) was 3 and 2. In assay [5], the pA2 result was “inactive”.
On to `Cl.O=C(NNC(=O)N1Cc2ccccc2Oc2ccc(Cl)cc21)c1ccncc1`, for which the No. of mice in assay [2] (30 mg/kg) is 1 and 2. Further, the pA2 result in assay [5] was “inactive”.
Take `O=C(CCCCCl)NNC(=O)N1Cc2ccccc2Oc2ccc(Cl)cc21` [PINADOLINE]: in assay [4], the Kb was 631 nM.
Same read-out and setting: with `O=C(Cc1ccccc1)NNC(=O)N1Cc2ccccc2Oc2ccc(Cl)cc21` the figure was 1000 nM.
Consider `Cl.O=C(Cc1ccccn1)NNC(=O)N1Cc2ccccc2Oc2ccc(Cl)cc21`, for which the No. of mice in assay [2] amounted to 2. In addition, in assay [5], the pA2 result is “inactive”.
Consider `Cl.O=C(NNC(=O)C(F)(F)C(O)c1ccccn1)N1Cc2ccccc2Oc2ccc(Cl)cc21` (stereo not given), for which the 50% effective dose (ED50) in assay [3] is 7.1 mg/kg; in assay [1], 9.1 mg/kg. In addition, the Kb in assay [4] is 31.6 nM.
Consider `CCCCCC(=O)NNC(=O)N1Cc2ccccc2Oc2ccc(Cl)cc21`, for which the Kb in assay [4] is 251 nM.
Take `O=C(CCc1cccc[n+]1[O-])NNC(=O)N1Cc2ccccc2Oc2ccc(Cl)cc21`: in assay [2] (30 mg/kg), the No. of mice is 1 and 3.
Molecule `Cl.O=C(NNC(=O)C(F)(F)C(O)c1ccncc1)N1Cc2ccccc2Oc2ccc(Cl)cc21` (stereo not given) had a No. of mice in assay [2] of 5. Besides, the ED50 in assay [1] came to 12.3 mg/kg.
For `CCCC(=O)NNC(=O)N1Cc2ccccc2Oc2ccc(Cl)cc21`, the Kb in assay [4] is 1000 nM.
Regarding `Cl.O=C(CCCc1ccccn1)NNC(=O)N1Cc2ccccc2Oc2ccc(Cl)cc21`, in assay [2] (30 mg/kg), the No. of mice is 4 and 5.
Take `Cl.O=C(/C=C/c1ccccn1)NNC(=O)N1Cc2ccccc2Oc2ccc(Cl)cc21`: the No. of mice in assay [2] (30 mg/kg) was 1 and 2. Also, the pA2 entry in assay [5] was “inactive”.
`Cl.O=C(Cc1ccncc1)NNC(=O)N1Cc2ccccc2Oc2ccc(Cl)cc21`: the No. of mice in assay [6] is listed as 3; in assay [2], 1.
